Holding throughout (format): cell-based
The test system of one data set is Vero cells. Description: Cytotoxicity on Vero cells, CPE method. Conditions: 3 d. An outline of the steps: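 Vero cells were seeded at 3×10⁴ cells/well and incubated overnight. Test compounds were then added at different concentrations in triplicate and incubated 3 d, with cytotoxicity scored by CPE. TC50, the concentration inhibiting 50% of cell growth versus untreated controls, was calculated by Reed and Muench.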

The subject of the next data set is HCV. Put plainly: Anti-HCV assay in infected Huh7.5 cells, HCV RNA by RT-PCR. Conditions: Hepatitis C virus, Huh7.5, 96 h, read-out: IC50 (anti-HCV activity). An outline of the steps: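 Huh7.5 cells (DMEM, 10% inactivated FBS) were seeded at 3×10⁴ cells/cm². After 6 h they were infected with chimeric J6/JFH/JC1 HCV stock (45 u/cell) and given test compound at the same time, with an NS3/4A protease inhibitor as positive control. At 96 h, intracellular total RNA was extracted and HCV RNA quantified by one-step RT-PCR. IC50 was calculated by Reed & Muench.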

A short description of data set [1]: Cytotoxicity in Huh7.5 cells, MTT assay. As to conditions: human. The method in brief:
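Huh7.5 cells were plated at 1×10⁴ cells/well. After 6 h the medium was replaced with fresh medium containing test compound at various concentrations. Viability was read by MTT at 96 h, and CC50 was calculated by the Reed & Muench method.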

Another data set relates to EV71 (strain SZ-98). Put plainly: Anti-EV71 assay in Vero cells, CPE method. As to conditions: EV71 strain SZ-98, Vero cells. The method in brief:
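Vero cells (MEM, 10% FBS) at 3×10⁴ cells/well were infected with 100TCID50 EV71 strain SZ-98. Test compounds were added immediately at various concentrations and incubated another 48 h. Cytopathic effect was scored, with pirodavir as positive control. IC50 was determined by the Reed and Muench method.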

The compound `CCC(=O)Nc1cc(C(=O)Nc2ccc(C(C)C)cc2)ccc1OC` [Compound 22, N-(4-Iso-propylphenyl)-4-methoxy-3-propionamidobenzamide] showed a TC50 with Vero cells of over 65.35 µM.

One may read the IC50 as the concentration needed to halve the response being measured. Broadly, the CC50 is the concentration that lowers cell viability or growth by half. On to `CCC(=O)Nc1cc(C(=O)Nc2ccc(C(C)(C)C)cc2)ccc1OC` [Compound 23, N-(4-tert-Butylphenyl)-4-methoxy-3-propionamidobenzamide], for which the IC50 with HCV was determined as 0.57 µM. This compound gave a CC50 at 96 h in data set [1] of 30.7 ± 1.25 µM. The same compound returned a TC50 with Vero cells of 36.24 ± 0.00 µM.

The compound `CCCCc1ccc(NC(=O)c2ccc(OC)c(NC(=O)CC)c2)cc1` [Compound 24, N-(4-Butylphenyl)-4-methoxy-3-propionamidobenzamide] displayed a TC50 with Vero cells of 36.24 ± 0.00 µM.

As to `CCC(=O)Nc1cc(C(=O)Nc2ccc(C3CCCCC3)cc2)ccc1OC` [Compound 25, N-(4-Cyclohexylphenyl)-4-methoxy-3-propionamidobenzamide], the IC50 in the data set with HCV was found to be 2.36 ± 0.12 µM. In data set [1], this compound came in with a CC50 at 96 h of 122 ± 2.6 µM.

As for `CCC(=O)Nc1cc(C(=O)Nc2ccc(C#N)cc2)ccc1OC` [Compound 26, N-(4-Cyanophenyl)-4-methoxy-3-propionamidobenzamide], the TC50 with Vero cells worked out at 297.67 µM.

On to `CCC(=O)Nc1cc(C(=O)Nc2ccc(N3CCN(C)CC3)cc2)ccc1OC` [Compound 27, N-(4-(4-Methylpiperazin-1-yl)phenyl)-4-methoxy-3-propionamidobenzamide], for which, in the data set on EV71 (strain SZ-98), the “anti-EV71 activity (in words)” value is reported as “did not display antiviral activity”. This compound registered a TC50 in the data set on Vero cells of 291.60 ± 0.00 µM.

Compound `CNc1cc(C(=O)Nc2cccc(Cl)c2)ccc1OC` [Compound 28, N-(3-Chlorophenyl)-4-methoxy-3-(methylamino)benzamide] registered a TC50 in the data set on Vero cells of 110.50 ± 0.00 µM.

In turn, `CCc1ccc(NC(=O)c2ccc(OC)c(NC)c2)cc1` [Compound 29, N-(4-Ethylphenyl)-4-methoxy-3-(methylamino)benzamide] yielded a TC50 with Vero cells of over 26.09 µM.

`CNc1cc(C(=O)Nc2ccc(C(C)C)cc2)ccc1OC` [Compound 30, N-(4-iso-propylphenyl)-4-methoxy-3-(methylamino)benzamide] registered a TC50 in the data set on Vero cells of over 8.29 µM.

As to `CNc1cc(C(=O)Nc2ccc(C(C)(C)C)cc2)ccc1OC` [Compound 31, N-(4-tert-Butylphenyl)-4-methoxy-3-(methylamino)benzamide], the IC50 in the data set on HCV amounted to 32 ± 2.14 µM. Besides, the midpoint of cytotoxicity in data set [1], the CC50 at 96 h, lay at 56.6 ± 4.2 µM. The compound also returned a TC50 in the data set with Vero cells of 34.23 ± 0.00 µM.

In the data set with Vero cells, `CCCCc1ccc(NC(=O)c2ccc(OC)c(NC)c2)cc1` [Compound 32, N-(4-Butylphenyl)-4-methoxy-3-(methylamino)benzamide] displayed a TC50 of 41.12 ± 0.00 µM.

Turning to `CNc1cc(C(=O)Nc2ccc(C3CCCCC3)cc2)ccc1OC` [Compound 33, N-(4-Cyclohexylphenyl)-4-methoxy-3-(methylamino)benzamide], the IC50 with HCV amounted to 34.6 ± 3.1 µM. This compound also had a CC50 at 96 h in data set [1] of 40 ± 7.25 µM.

On to `CNc1cc(C(=O)Nc2ccc(C#N)cc2)ccc1OC` [Compound 34, N-(4-Cyanophenyl)-4-methoxy-3-(methylamino)benzamide], for which the TC50 in the data set with Vero cells was over 79.07 µM.

Compound `CCC(=O)Nc1cc(C(=O)Nc2ccc(Cl)cc2)ccc1O` [Compound 35, N-(4-Chlorophenyl)-4-hydroxy-3-propionamidobenzamide] yielded a TC50 with Vero cells of 100.79 ± 0.00 µM.

In the data set with Vero cells, `CCC(=O)Nc1cc(C(=O)Nc2ccc(C(C)(C)C)cc2)ccc1O` [Compound 36, N-(4-tert-Butylphenyl)-4-hydroxy-3-propionamidobenzamide] yielded a TC50 of 86.08 ± 0.00 µM.

Turning to `CCC(=O)Nc1cccc(C(=O)Nc2ccc(Cl)cc2)c1` [Compound 41, N-(4-Chlorophenyl)-3-propionamidobenzamide], the IC50 in the data set on HCV was 7.12 ± 2.48 µM. The CC50 at 96 h in data set [1] was over 200 µM. The compound also registered a TC50 in the data set on Vero cells of 106.12 ± 0.00 µM.

In the case of `CNc1cccc(C(=O)Nc2ccc(Cl)cc2)c1` [Compound 42, N-(4-Chlorophenyl)-3-(methylamino)benzamide], the IC50 with HCV was 19.5 ± 7.18 µM. In addition, the CC50 at 96 h in data set [1] stood at 164 ± 9.84 µM. In the data set on Vero cells, the TC50 is over 28.5 µM.

For the compound `CCC(=O)Nc1cc(C(=O)CNc2ccc(C)cc2)ccc1OC` [Compound 49, N-(2-Methoxy-5-(2-(p-tolylamino)acetyl)phenyl)propionamide], the “anti-EV71 activity (in words)” value in the data set on EV71 (strain SZ-98) is “inactive”. The same compound registered a TC50 with Vero cells of 98.31 µM.

Consider `CCC(=O)Nc1cc(C(=O)CNc2ccc(C(C)(C)C)cc2)ccc1OC` [Compound 50, N-(5-(2-((4-(tert-Butyl)phenyl)amino)acetyl)-2-methoxyphenyl)propionamide], for which the “anti-EV71 activity (in words)” value with EV71 (strain SZ-98) is “inactive”. Moreover, the TC50 in the data set on Vero cells is over 20.14 µM.

As for `CNc1cc(C(=O)CNc2ccccc2)ccc1OC` [Compound 54, 1-(4-Methoxy-3-(methylamino)phenyl)-2-(phenylamino)ethanone], the “anti-EV71 activity (in words)” value in the data set with EV71 (strain SZ-98) was “inactive”. In the data set on Vero cells, this compound returned a TC50 of 167.11 ± 34.70 µM.

Consider `CNc1cc(C(=O)CNc2ccc(Cl)cc2)ccc1OC` [Compound 55, 2-((4-Chlorophenyl)amino)-1-(4-methoxy-3-(methylamino)phenyl)ethanone], for which the “anti-EV71 activity (in words)” value in the data set with EV71 (strain SZ-98) is “inactive”. The TC50 with Vero cells came out at 73.10 ± 0.00 µM.

In the data set with Vero cells, `CCOC(=O)c1ccc(OCCC2CCN(c3ccc(C)nn3)CC2)cc1` [Pirodavir, pirodavir, reference compound] gave a TC50 of 49.78 ± 3.96 µM.

As to `CCC[C@H](NC(=O)[C@@H]1[C@H]2CCC[C@H]2CN1C(=O)[C@@H](NC(=O)[C@@H](NC(=O)c1cnccn1)C1CCCCC1)C(C)(C)C)C(=O)C(=O)NC1CC1` [VX-950, telaprevir, reference compound], the IC50 in the data set on HCV was found to be 0.01 µM. Besides, the midpoint of cytotoxicity in data set [1], the CC50 at 96 h, lay at 21.3 ± 4.7 µM.

For the compound “N-(2,3-Dihydrobenzo[b][1,4]dioxin-6-yl)-4-methyl-3-(methylamino)benzamide [Compound 44]”, the “anti-EV71 activity (in words)” value with EV71 (strain SZ-98) is “poor”. In addition, the TC50 with Vero cells stood at 322.65 ± 0.00 µM.

“N-(2,3-Dihydrobenzo[b][1,4]dioxin-6-yl)-4-methyl-3-propionamidobenzamide [Compound 43]”: the “anti-EV71 activity (in words)” value in the data set with EV71 (strain SZ-98) is on record as “poor”. The compound also returned a TC50 in the data set with Vero cells of 196.10 ± 0.00 µM.

Source of the values: PMC4629265 (Acta Pharmaceutica Sinica. B, 2015).
